From ChEMBL document CHEMBL1123969, “Cardiovascular effects of new water-soluble derivatives of forskolin” (J Med Chem, 1988)
Converted amounts (≈) assume the structure as drawn. The source made the active and inactive calls. The calls are words filed in the database; no cut-off is given here.

Key:
Canis familiaris [1] = assay: Dose required to produce 50 % increase in left ventricular dP/dt max in anesthetized dogs when administered intravenously; type: functional; conditions: Canis lupus familiaris, Heart left ventricle, iv
Outline: (§1)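 Male mongrel dogs (10–18 kg), anesthetized with pentobarbital sodium 35 mg/kg iv, then infused with pentobarbitone 3–5 mg/kg per h, intubated and breathing spontaneously. Compounds in distilled water, given iv via the femoral vein in 0.1 mL/kg. Four to six doses between 0.01 and 3 mg/kg, 10–30 min apart. Percent change in LV dP/dt max over the initial value; ED50 taken from the dose-response curve.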

[2] = Acute toxicity in mice when administered intraperitoneally; type: organism-based; conditions: mouse, in vivo, ip
Outline: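 Mice (18-20 g), either sex; compound dissolved in distilled water or suspended in 0.5% (carboxymethyl)cellulose, injected ip at 10, 30, 100, 300 and 1000 mg/kg (1 mL/100 g body weight). Animals observed for 48 h. Approximate LD50 calculated by the Campbell and Richter method.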

Felis catus [3] = assay: Effective dose for lowering blood pressure in anesthetized cat when administered intravenously; type: functional; conditions: iv
Outline: (§2)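 Cats of either sex, 3–4 kg, under ether induction and chloralose (70 mg/kg iv). Compounds in distilled water or propylene glycol were given iv via the femoral vein at 0.01–10 mg/kg. Fall in mean arterial pressure read 10 min post-dose. ED20 taken graphically from the log dose-response curve, with doses run in triplicate.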

Cavia porcellus [4] = species on record: Cavia porcellus; assay: Positive inotropic activity in spontaneously beating guinea pig atria; type: functional, organism-based
Outline: (§3)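 Guinea pig atria, spontaneously beating, in Ringer solution at 32 °C gassed with 95% O2/5% CO2. Isometric force recorded at 0.5–1 g initial tension after 30 min stabilization. Compounds in water or propylene glycol given cumulatively at 0.01–30 μg/mL, with 7 min contact per dose. EC50 for a 50% force increase taken graphically from the dose-response curve, in triplicate.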

Canis familiaris [5] = assay: Percent increase of heart rate in anesthetized dogs at a dose of 0.03 mg/kg; type: functional, Canis lupus familiaris
Outline: (§4)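 Anesthesia was pentobarbital sodium 35 mg/kg iv, maintained with pentobarbitone 3–5 mg/kg per h. Male mongrel dogs, 10–18 kg, intubated for spontaneous breathing. Aqueous solutions were given iv via the femoral vein at 0.1 mL/kg, in escalating doses with 10–30 min between doses. Mean BP fall and percent heart-rate increase were recorded at each dose, with lead II ECG.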

Canis familiaris [6] = species on record: Canis familiaris; assay: (§5) Percent increase in LV dP/dt max; type: functional, Canis lupus familiaris; outline: as §1
Canis familiaris [7] = species on record: Canis familiaris; assay: as §5; type: functional, Canis lupus familiaris; outline: as §1; remark: listed apart in the source
Canis familiaris [8] = assay: Fall in mean blood pressure in anesthetized dogs at a dose of 0.3 mg/kg; type: functional, Canis lupus familiaris; outline: as §4
Canis familiaris [9] = assay: Fall in mean blood pressure in anesthetized dogs at a dose of 1 mg/kg; type: functional, Canis lupus familiaris; outline: as §4
Canis familiaris [10] = species on record: Canis familiaris; assay: as §5; type: functional, Canis lupus familiaris; outline: as §1; remark: listed apart in the source
Canis familiaris [11] = assay: Fall in mean blood pressure in anesthetized dogs at a dose of 0.1 mg/kg; type: functional, Canis lupus familiaris; outline: as §4
Canis familiaris [12] = assay: Percent increase of heart rate in anesthetized dogs at a dose of 0.1 mg/kg; type: functional, Canis lupus familiaris; outline: as §4
Canis familiaris [13] = assay: Percent increase of heart rate in anesthetized dogs at a dose of 0.3 mg/kg; type: functional, Canis lupus familiaris; outline: as §4
Canis familiaris [14] = assay: Percent increase of heart rate in anesthetized dogs at a dose of 1 mg/kg; type: functional, Canis lupus familiaris; outline: as §4
Canis familiaris [15] = species on record: Canis familiaris; assay: as §5; type: functional, Canis lupus familiaris; outline: as §1; remark: listed apart in the source
Cavia porcellus [16] = species on record: Cavia porcellus; assay: Positive inotropic activity was assessed in spontaneously beating guinea pig atria; NA=Not active; type: functional, organism-based; outline: as §3
Felis catus [17] = assay: Effective dose for lowering of blood pressure in anesthetized cat when administered intravenously; NA=Not active; type: functional, organism-based; outline: as §2

| Compound | ED50 (Canis familiaris [1]) [mg/kg] | LD50 [2] [mg/kg] | ED20 (Felis catus [3]) [mg/kg] | EC50 (Cavia porcellus [4]) [µg/mL] | EC50 (Cavia porcellus [16]) | ED20 (Felis catus [17]) | further results |
| --- | --- | --- | --- | --- | --- | --- | --- |
| C=C[C@@]1(C)CC(=O)[C@]2(O)C3(C)C(C(OC(=O)CN4CCOCC4)C(O)[C@@]2(C)O1)C(C)(C)CC[C@@H]3O.Cl (stereo partly drawn) | 0.11 | 82.5 | 3 | 0.5 |  |  |  |
| C=C[C@@]1(C)CC(=O)[C@]2(O)C3(C)C(C(OC(=O)CN4CCCCC4)C(O)[C@@]2(C)O1)C(C)(C)CC[C@@H]3O.Cl (stereo partly drawn) | 0.052 | 85 | 3 | 1.8 |  |  | Heart rate (Canis familiaris [5]): 6.2%; Activity (Canis familiaris [6]): 94%; Activity (Canis familiaris [7]): 123%; BP (Canis familiaris [8]): 30.2 mmHg; BP (Canis familiaris [9]): 72 mmHg; Activity (Canis familiaris [10]): 48%; BP (Canis familiaris [11]): 8.8 mmHg; Heart rate (Canis familiaris [12]): 8.8%; Heart rate (Canis familiaris [13]): 9.8%; Heart rate (Canis familiaris [14]): 13.8%; Activity (Canis familiaris [15]): 64% |
| C=C[C@@]1(C)CC(=O)[C@]2(O)C3(C)C(C(O)C(OC(=O)CN(CC(=O)OC4C(O)C5C(C)(C)CC[C@H](O)C5(C)[C@@]5(O)C(=O)C[C@](C)(C=C)O[C@]45C)Cc4ccccc4)[C@@]2(C)O1)C(C)(C)CC[C@@H]3O (stereo partly drawn) |  |  |  |  | Not Active | inactive |  |
| C=C[C@@]1(C)CC(=O)[C@]2(O)C3(C)C(C(OC(=O)CCCN4CCN(C)CC4)C(O)[C@@]2(C)O1)C(C)(C)CC[C@@H]3O.Cl (stereo partly drawn) | 0.41 | 65 | 1 | 0.2 |  |  |  |
| C=C[C@@]1(C)CC(=O)[C@]2(O)C3(C)C(C(OC(=O)CCN4CCCCC4)C(O)[C@@]2(C)O1)C(C)(C)CC[C@@H]3O.Cl (stereo partly drawn) | 0.3 | 30 | 1 | 0.5 |  |  |  |
| C=C[C@@]1(C)CC(=O)[C@]2(O)C3(C)C(C(O)C(OC(=O)CN4CCC(O)(c5ccccc5)CC4)[C@@]2(C)O1)C(C)(C)CC[C@@H]3O.Cl (stereo partly drawn) |  |  |  |  | Not Active | inactive |  |
| C=C[C@@]1(C)CC(=O)[C@]2(O)C3(C)C(C(OC(=O)Cn4c(=O)c5c(ncn5COCCOC)n(C)c4=O)C(O)[C@@]2(C)O1)C(C)(C)CC[C@@H]3O (stereo partly drawn) |  |  |  |  | Not Active | inactive |  |
| C=C[C@@]1(C)CC(=O)[C@]2(O)C3(C)C(C(OC(=O)CN(CC)CC)C(O)[C@@]2(C)O1)C(C)(C)CC[C@@H]3O.Cl (stereo partly drawn) |  |  |  |  | Not Active | inactive |  |
| C=C[C@@]1(C)CC(=O)[C@]2(O)C3(C)C(C(O)C(OC(=O)C(C)N4CCOCC4)[C@@]2(C)O1)C(C)(C)CC[C@@H]3O.Cl (stereo partly drawn) | 0.04 | 30 | 2 | 0.27 |  |  |  |
| C=C[C@@]1(C)CC(=O)[C@]2(O)C3(C)C(C(O)C(OC(=O)CNC(=O)OC(C)(C)C)[C@@]2(C)O1)C(C)(C)CC[C@@H]3O (stereo partly drawn) |  |  |  | 9.2 (≈ 17.5 µM) |  | inactive |  |
| C=C[C@@]1(C)CC(=O)[C@]2(O)C3(C)C(C(O)C(OC(=O)CN4CCOCC4)[C@@]2(C)O1)C(C)(C)CC[C@@H]3O.Cl (stereo partly drawn) | 0.035 | 25 |  | 0.35 |  |  |  |
| C=C[C@@]1(C)CC(=O)[C@]2(O)C3(C)C(C(OC(=O)CCN4CCOCC4)C(O)[C@@]2(C)O1)C(C)(C)CC[C@@H]3O.Cl (stereo partly drawn) |  |  |  |  | Not Active | inactive |  |
| C=C[C@@]1(C)CC(=O)[C@]2(O)C3(C)C(C(OC(=O)CN4CCC(O)CC4)C(O)[C@@]2(C)O1)C(C)(C)CC[C@@H]3O.Cl (stereo partly drawn) |  |  |  | 3 |  | inactive |  |
| C=C[C@@]1(C)CC(=O)[C@]2(O)C3(C)C(C(O)C(OC(=O)CCCn4cnc5c4c(=O)n(C)c(=O)n5C)[C@@]2(C)O1)C(C)(C)CC[C@@H]3O (stereo partly drawn) |  |  | 3 |  | Not Active |  |  |
| C=C[C@@]1(C)CC(=O)[C@]2(O)C3(C)C(C(OC(=O)C(C)N4CCCCC4)C(O)[C@@]2(C)O1)C(C)(C)CC[C@@H]3O.Cl (stereo partly drawn) |  |  | 1 |  | Not Active |  |  |
| C=C[C@@]1(C)CC(=O)[C@]2(O)C3(C)C(C(OC(=O)CCCN4CCCCC4)C(O)[C@@]2(C)O1)C(C)(C)CC[C@@H]3O.Cl (stereo partly drawn) |  |  | 3 |  | Not Active |  |  |
| C=C[C@@]1(C)CC(=O)[C@]2(O)C3(C)C(C(O)C(OC(=O)Cn4cnc5ccccc54)[C@@]2(C)O1)C(C)(C)CC[C@@H]3O (stereo partly drawn) |  |  | 10 |  | Not Active |  |  |
| C=C[C@@]1(C)CC(=O)[C@]2(O)C3(C)C(C(O)C(OC(=O)CN(C)C4CCCCC4)[C@@]2(C)O1)C(C)(C)CC[C@@H]3O (stereo partly drawn) |  |  | 10 |  | Not Active |  |  |
| C=C[C@@]1(C)CC(=O)[C@]2(O)C3(C)C(C(OC(=O)CN4C(C)CCCC4C)C(O)[C@@]2(C)O1)C(C)(C)CC[C@@H]3O.Cl (stereo partly drawn) |  |  |  |  | Not Active | inactive |  |
| C=C[C@@]1(C)CC(=O)[C@]2(O)[C@@]3(C)[C@@H](O)CCC(C)(C)[C@@H]3[C@H](O)[C@H](OC(C)=O)[C@@]2(C)O1 [COLFORSIN] | 0.007 | 92 | 0.038 | 0.02 (≈ 0.0487 µM) |  |  |  |
| C=C[C@@]1(C)CC(=O)[C@]2(O)C3(C)C(C(OC(=O)CN4CCC(C)CC4)C(O)[C@@]2(C)O1)C(C)(C)CC[C@@H]3O.Cl (stereo partly drawn) |  |  |  | 2.6 |  | inactive |  |
| C=C[C@@]1(C)CC(=O)[C@]2(O)C3(C)C(C(O)C(OC(=O)CN4C(C)CCCC4C)[C@@]2(C)O1)C(C)(C)CC[C@@H]3O.Cl (stereo partly drawn) |  |  |  |  | Not Active | inactive |  |
